Most compounds without a hit are left out; they make up all but 4.8% or so of the library.
UCH37 DUB inh: blocks the human deubiquitinase UCH37 | Q9Y5K5 | purified proteasome/UCH37, Ub-AMC cleavage fluorescence | inhibition, % (test concentration not listed) | actives 0.33% (n = 330,000);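 active = mean inhibition over replicate wells above about 20%, limit read from the data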;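 also: 0% = compound-free wells with enzyme and 100% = wells lacking proteasome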
Target sequence (Q9Y5K5 whole entry, looked up): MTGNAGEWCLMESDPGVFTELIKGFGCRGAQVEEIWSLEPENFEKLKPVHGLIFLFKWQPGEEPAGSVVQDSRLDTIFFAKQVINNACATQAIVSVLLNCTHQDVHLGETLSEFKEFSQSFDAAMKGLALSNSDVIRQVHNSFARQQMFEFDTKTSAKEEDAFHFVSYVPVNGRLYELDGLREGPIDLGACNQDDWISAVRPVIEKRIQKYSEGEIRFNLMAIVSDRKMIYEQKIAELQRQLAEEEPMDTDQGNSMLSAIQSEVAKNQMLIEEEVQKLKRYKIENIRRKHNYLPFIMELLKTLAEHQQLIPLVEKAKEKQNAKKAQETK
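system = Proteasome-associated human UCH37 deubiquitinase | amount = 0.15 nM proteasome as dispensed | medium = pH 7.4 Tris-HCl (50 mM) with ovalbumin, ATP-MgCl2, DTT | incubation = 30 min preincubation with enzyme, 25 min cleavage at room temperature | detection = AMC fluorescence 355/460 nm | read-out basis = percent inhibition | controls = no-proteasome and no-compound wells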
GRIN3A LBD mod: modulators (binders) of human NR3A ligand-binding domain. NR3A LBD differential scanning fluorimetry, Tm shift; 0% = protein alone, 100% = glycine-bound protein. Tm shift relative to glycine control, % at 25 µM. actives 2.5% (n = 340,000). AID 1259313;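 active = melting temperature shift of at least 10% of the positive control shift, at one fixed dose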
PAFAH2 FP inh: PAFAH2 (human) inhibition. inhibition, % at 3.39 µM. actives 0.99% (n = 340,000). recombinant PAFAH2, FP-rhodamine activity probe, fluorescence polarization. AID 492956;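 active = inhibition above the mean over all tested compounds plus 3 SD, cut at about 30% in these data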;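 also: inhibitors block probe labeling of enzyme so polarization drops; 0% = enzyme with DMSO and 100% = wells lacking PAFAH2 protein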
PAFAH1B3 FP inh: inhibitors of human PAFAH1B3; recombinant PAFAH1B3, FP-rhodamine probe, fluorescence polarization; Q15102; actives 0.28% (n = 340,000); inhibition, % at 3.39 µM;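 active = inhibition above the screen-wide average of all tested compounds plus 3 SD, cut at about 25% in these data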;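 also: 0% = enzyme with DMSO only and 100% = wells lacking PAFAH1B3 protein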
Target sequence (Q15102 whole entry, looked up): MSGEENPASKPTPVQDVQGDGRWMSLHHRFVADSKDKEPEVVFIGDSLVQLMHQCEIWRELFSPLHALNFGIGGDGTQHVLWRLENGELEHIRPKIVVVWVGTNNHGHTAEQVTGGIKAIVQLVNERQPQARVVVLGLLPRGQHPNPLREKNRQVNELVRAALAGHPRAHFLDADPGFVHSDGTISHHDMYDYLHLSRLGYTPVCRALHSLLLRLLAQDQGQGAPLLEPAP
pPAFAH FP inh: pPAFAH (human) enzyme inhibition. Q13093. inhibition, % at 3.39 µM. recombinant pPAFAH, FP-rhodamine probe fluorescence polarization. actives 1.5% (n = 330,000);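 active = inhibition above the mean inhibition across the screen plus 3 SD, cut at about 25% in these data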;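 also: inhibitors block binding of the rhodamine activity-based probe so polarization drops; 0% = enzyme with DMSO and 100% = wells lacking pPAFAH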
PAFAH1B2 FP inh: PAFAH1B2 (human) inhibition; P68402; recombinant PAFAH1B2, FP-rhodamine activity probe, fluorescence polarization; inhibition, % at 3.39 µM; actives 1.2% (n = 340,000); AID 492953;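 active = inhibition above the mean of all tested compounds plus 3 SD, cut at about 24% in these data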;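 also: 0% = enzyme with DMSO and 100% = wells lacking PAFAH1B2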
PAFAH2 confirm: PAFAH2 (human) inhibition, confirmed. shares compounds with PAFAH2 FP inh. recombinant PAFAH2, FP-rhodamine activity probe, fluorescence polarization. inhibition, % at 3.39 µM. actives 65% (n = 2,300). AID 493030;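 active = mean inhibition over three repeats above a set limit taken from the earlier primary screen, cut at about 30% in these data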;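 also: inhibitor blocks binding of rhodamine activity probe so polarization falls; 0% = enzyme with DMSO and 100% = wells lacking PAFAH2 protein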
* hit, by the source's call; . = not tested or not shown.

SMILES	UCH37 DUB inh	GRIN3A LBD mod	PAFAH2 FP inh	PAFAH1B3 FP inh	pPAFAH FP inh	PAFAH1B2 FP inh	PAFAH2 confirm
Cc1ccc(NC(=O)COC(=O)/C=C/c2ccc(Br)o2)cc1S(=O)(=O)N(C)C	0.6	0.5	64.2*	-1.4	1.8	-3.1	58.6*
O=C1CCCN1C(=O)COc1ccccc1[N+](=O)[O-]	0.4	-2.3	30.1*	3.2	5.3	5.9	18.8
O=C(c1cc(-c2ccc(Cl)cc2Cl)on1)N1CCOCC1	4.0	-0.5	36.8*	-8.6	1.2	-2.2	26.6
O=C(CCn1cnc2ccccc21)NN=C/C=C/c1ccccc1	3.8	.	.	.	.	.	.
CCOc1ccc(NC(=O)Cn2c(=O)oc3cc(Cl)ccc32)cc1	-1.0	6.8	-5.1	3.5	4.8	6.2	.
CCc1cc2c(=O)oc(-c3ccc(Br)cc3)nc2s1	-36.6	-0.7	78.4*	0.5	.	-2.2	67.2*
O=C(COC(=O)c1cc(S(=O)(=O)N2CCCC2)ccc1O)Nc1ccc(S(=O)(=O)N2CCOCC2)cc1	-8.9	-6.1	7.2	1.2	-3.0	2.1	.
O=C(OCC(=O)c1ccc(Br)s1)c1ccc(O)cc1	-0.4	-0.2	66.0*	3.5	18.6	5.4	61.2*
CCOc1ccc2ccccc2c1/C=N/NC(=O)c1cc(C)[nH]n1	.	4.1	48.6*	-4.3	1.4	0.7	15.3
O=c1[nH]c2cc(C(F)(F)F)ccc2n1-c1cc(C(F)(F)F)ccc1O	1.4	-2.2	49.1*	-3.1	12.8	2.0	41.7*
COc1ccc(S(=O)(=O)N2CCOCC2)cc1NC(=O)Cc1ccccc1Cl	-0.4	-0.5	59.9*	3.8	8.2	1.2	55.1*
COC(=O)c1cc(NS(=O)(=O)c2cccs2)cc(NS(=O)(=O)c2cccs2)c1	0.9	-7.0	32.2*	7.0	.	3.5	13.0
COc1ccc2nc(-n3c(O)c(C4=c5ccccc5=NC4=O)[nH]c3=S)sc2c1	9.6	16.7*	59.9*	18.0	20.6	15.2	39.9*
CC(Cc1ccccc1)=NNC(=O)c1cc(C(C)(C)C)[nH]n1	3.3	.	.	.	.	.	.
O=C(COC(=O)/C=C/c1ccco1)Nc1ncc(Cl)cc1Cl	-3.9	-0.7	47.1*	6.0	10.9	2.4	26.7
Cc1cc(C)c[n+](-c2[nH]c(=O)sc2C=NN=C(N)[S-])c1	17.5	.	.	.	.	.	.
N#Cc1ccccc1NC(=O)COC(=O)c1ccc2c(c1)OCCO2	1.8	-1.9	73.1*	7.4	12.6	0.8	69.1*
CC(NC(=O)COC(=O)C1CCCCC1)c1ccccc1 (centres undefined)	1.6	-2.1	35.6*	9.2	7.8	7.8	21.9
Cc1ccccc1C=NNC(=O)Cn1nnc(N)n1	4.5	.	.	.	.	.	.
CC(NC(=O)COC(=O)C1CC1C)c1cccc(Cl)c1 (centres undefined)	3.6	1.2	36.1*	7.5	7.1	-0.2	23.1
CCN(CC)S(=O)(=O)c1ccc2c(c1)nc(CCC(=O)OCC(=O)Nc1cc(Cl)cc(Cl)c1)n2C	0.5	0.9	73.1*	-14.7	6.3	-3.7	83.5*
O=C(CCS(=O)(=O)c1ccc(F)cc1)N1CCN(c2ccccc2)CC1	2.3	1.7	32.3*	7.8	8.1	4.6	25.5
CC(=NNC(=S)NC1CCCCC1)c1cccc(C(F)(F)F)c1	-0.4	.	.	.	.	.	.
COc1cc(O)c2c(c1)OC(C)(C)CC2=O	4.1	1.1	2.3	5.0	8.8	4.6	.
O=S(=O)(c1ccc2c(c1)CCCN2)N1CCCC2CCCCC21 (centres undefined)	2.2	-16.5	30.7*	24.0	5.5	24.0	2.4
SMILES	UCH37 DUB inh	GRIN3A LBD mod	PAFAH2 FP inh	PAFAH1B3 FP inh	pPAFAH FP inh	PAFAH1B2 FP inh	PAFAH2 confirm
CCC(=NNc1ccccc1[N+](=O)[O-])c1ccc(O)cc1	3.8	.	.	.	.	.	.
O=C(O)c1ccc(Cl)c(S(=O)(=O)N(Cc2ccccc2)c2ccccc2)c1	1.4	3.5	12.7	-5.5	0.1	22.4	.
O=C1CC(=O)Nc2cc(S(=O)(=O)N3CCOc4ccc(Cl)cc43)ccc2N1	8.6	-1.8	45.2*	-2.0	-1.6	1.9	39.8*
CCOC(=O)c1nnn(-c2nonc2-n2cccc2)c1CCl	-2.1	0.1	31.4*	4.9	0.3	0.7	43.6*
COc1ccc(C=NNC(=O)Cn2cc(C(F)(F)F)ccc2=O)cc1	1.4	.	.	.	.	.	.
Cc1ccc(C=NNc2nc3ccc(Cl)cc3[nH]2)o1	4.0	.	.	.	.	.	.
Oc1[nH]c2ccccc2c1N=Nc1ccc(F)cc1	2.3	0.4	-12.1	-5.4	0.9	-4.6	.
C=CCN1C(=O)/C(=C2/Sc3ccccc3N2CCCS(=O)(=O)O)SC1=S	8.5	2.5	33.7*	16.4	25.3*	14.4	21.8
O=C(O)CCC(=NNC(=O)c1cccs1)c1ccccc1	3.5	.	.	.	.	.	.
CC(=NNC(=O)Cc1ccc([N+](=O)[O-])cc1)c1cccnc1	-0.9	.	.	.	.	.	.
COc1ccc2oc(C(=O)Nc3ccccn3)c(C)c2c1	-12.9	0.1	-0.8	0.9	0.8	6.4	.
Cc1ccccc1C(=O)N/N=C/c1ccc([N+](=O)[O-])s1	.	-5.5	10.2	11.3	10.0	2.6	.
CCS(=O)(=O)c1ccc(O)c(NC(=O)Nc2ccccc2)c1	1.1	-7.7	44.9*	-4.8	13.1	3.2	29.4
COc1cc(Cl)c(NS(=O)(=O)c2ccc(-c3ccc(=O)[nH]n3)o2)c(OC)c1	3.5	16.3*	32.1*	-1.5	4.6	0.2	1.1
COc1ccc(C=Nn2c(N)nc(-c3ccccc3)c2-c2ccccc2)cc1	3.0	.	.	.	.	.	.
O=[N+]([O-])c1cccc(C=NN=Cc2ccccc2)c1	1.3	.	.	.	.	.	.
COC(=O)C(NC(=O)CSc1nc(N)cc(=O)[nH]1)c1ccccc1 (centres undefined)	1.1	-0.2	6.9	4.3	2.8	5.9	.
N#Cc1ccccc1NC(=O)CC1CCCCC1	4.7	-2.8	0.1	0.0	2.1	5.8	.
C/C(=N/OC(=O)CC(C)C)c1cc(-c2ccc(Cl)cc2)no1	.	-1.0	56.8*	9.1	8.1	-0.5	45.3*
CCCNC(=O)COC(=O)/C=C/c1ccco1	3.5	4.3	35.7*	2.3	0.1	6.7	28.2
CCCc1cc(=O)n2[nH]c(Cc3ccccc3)nc2n1	3.5	3.0	31.1*	11.6	7.8	11.1	15.6
COc1ccc(C=NNC(=O)c2ccccc2Br)cc1COc1ccc(F)cc1	0.5	.	.	.	.	.	.
COc1cc(C(=O)OCC(=O)NC2CCCCCC2)ccc1OCC(C)C	.	-0.5	88.1*	3.6	16.1	6.8	82.8*
CN(C)S(=O)(=O)c1cccc(NC(=O)COC(=O)/C=C/c2ccc([N+](=O)[O-])cc2)c1	6.4	-1.8	34.5*	1.2	12.0	0.5	20.0
CC(=O)c1ccc(NC(=O)c2ccc(NC(=O)CCS(=O)(=O)c3cccs3)cc2)cc1	2.5	20.5*	71.6*	-0.5	0.8	-0.3	58.2*

High-throughput results as filed in PubChem BioAssay.
